# Assay results pooled from the literature.
# CTSL: Procathepsin L (CTSL, Homo sapiens, UniProt P07711)
# Cnr2: Cannabinoid receptor 2 (Cnr2, Mus musculus, UniProt P47936)
# G protein-coupled receptor 88: G protein-coupled receptor 88 (Homo sapiens, UniProt Q9GZN0)
# mreB: mreB (Escherichia coli, UniProt P0A9X4)
Compound,target,read-out,mode,technique,setting,endpoint,value
CC[C@H]1NC(=O)[C@@H]2CSC(=N2)[C@H](Cc2ccccc2)N(C)C(=O)[C@@H]2CCCN2C(=O)[C@H](C(C)C)N(C)C(=O)[C@H](Cc2ccccc2)OC(=O)[C@H](C)[C@@H](C)NC(=O)[C@@H]([C@@H](C)O)NC(=O)[C@@H](CC(C)C)N(C)C(=O)[C@@H]2CSC1=N2,CTSL,enzyme activity,inhibitor,,,IC50,20400 nM
NC(=O)[C@@H]1CC(F)(F)CN1C(=O)c1ccc(N2CC(F)(F)C2)c(OCC2CC2)n1,Cnr2,cAMP,agonist,,,EC50,3 nM
N[C@@H](CCP(=O)(O)O)C(=O)O,"Metabotropic glutamate receptor 7 (Grm7, Rattus norvegicus, UniProt P35400)",calcium signal,agonist,,,EC50,117000 nM
CCCC#Cc1ccc([C@@H](CO)C(=O)N[C@H](C)c2ccccc2)cc1,G protein-coupled receptor 88,cAMP,agonist,TR-FRET,,EC50,204 nM
CCOC(=O)C(CC)(CCCSCCOCCOCCNc1ccc([N+](=O)[O-])c2nonc12)NC(=O)c1ccc(C2CC2)c(Cc2ccc(F)cc2)n1 (racemic),Cnr2,cAMP,agonist,,,EC50,102 nM
NCCCNC1CCCCc2c1[nH]c1ccc(Br)cc21 (centres unmarked),mreB,ATPase activity,inhibitor,absorbance,,IC50,25000 nM
Cc1cc(/C=C/C#N)cc(C)c1Nc1ccnc(Nc2ccc(C#N)cc2)n1,"pol (Feline immunodeficiency virus, UniProt P16088)",enzyme activity,inhibitor,,,IC50,50.9 nM
NC1CCCCc2c1[nH]c1cc(Cl)c(Cl)cc21 (centres unmarked),mreB,ATPase activity,inhibitor,absorbance,,IC50,29000 nM
Cc1cc(SCc2sc(-c3ccc(C(F)(F)F)c(F)c3)nc2C)ccc1OCC(=O)O,"Thyroid hormone receptor beta (THRB, Homo sapiens, UniProt P10828)",reporter gene,antagonist,luciferase,,IC50,25800 nM
O=C(NCc1ccc(F)cc1)c1cccc(Nc2ccc(-c3ccccc3)nn2)c1,"Anoctamin-2 (ANO2, Homo sapiens, UniProt Q9NQ90)",ion flux,inhibitor,,,IC50,8200 nM
O=[As](O)(O)c1ccc(Cc2ccc([As](=O)(O)O)cc2)cc1,"Autotaxin (ENPP2, Homo sapiens, UniProt Q13822)",enzyme activity,inhibitor,absorbance,,Ki,47.5 nM
Cc1nc([C@@](C)(CC2CC2)NC(=O)c2cc(OCC(F)(F)F)c(C3CC3)cn2)no1,Cnr2,cAMP,agonist,,,EC50,3 nM
CCOC(=O)C(CC)(CCCSCCOCCOCCOCCNC(=O)OC(C)(C)C)NC(=O)c1ccc(C2CC2)c(Cc2ccc(F)cc2)n1 (centres unmarked),Cnr2,ligand displacement,,radioligand,cell membranes,Ki,117 nM
O=P(O)(O)Oc1ccccc1OP(=O)(O)O,"Signal transducer and activator of transcription 5B, SH2 (STAT5B, Homo sapiens, UniProt P51692)",ligand displacement,,FP,,IC50,1950 nM
CC[C@H](NC(=O)OCc1ccccc1)C(=O)N[C@H](C(=O)N[C@@H](Cc1ccccc1)C(=O)N(C)N(C#N)CCC(N)=O)C(C)(C)C,CTSL,enzyme activity,inhibitor,,,Ki,123 nM
CCCc1ccc(-c2ccc([C@@H](CO)C(=O)N[C@H](C)c3ccccc3)cc2)cc1,G protein-coupled receptor 88,cAMP,agonist,TR-FRET,,EC50,138 nM
CCOC(=O)[C@](CC)(CCC[S+]([O-])CCOCCOCCNC(=O)OC(C)(C)C)NC(=O)c1ccc(C2CC2)c(Cc2ccc(F)cc2)n1 (some centres unmarked),Cnr2,ligand displacement,,radioligand,cell membranes,Ki,90 nM
